# Bioassay records: PubChem BioAssay, Broad Institute
# In the library only some 5.8% were active in any assay of this set; here they are far more common.
# IDH1 mut inh – inhibitors of IDH1 R132H reductase, primary screen, biochemical, plate reader, single point; Isocitrate dehydrogenase [NADP] cytoplasmic (Homo sapiens), O75874; diaphorase/resazurin fluorescence, 60 min; inhibition, % at 10 µM; 0.18% of 70,000 active; AID 624101, 2012; in the data active = inhibition above about 34%; inconclusive = no clear call, values can overlap the other calls; inactive = below about 11%;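 note: 0% = DMSO and 100% = no enzyme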
# Target sequence (O75874 whole entry R132H): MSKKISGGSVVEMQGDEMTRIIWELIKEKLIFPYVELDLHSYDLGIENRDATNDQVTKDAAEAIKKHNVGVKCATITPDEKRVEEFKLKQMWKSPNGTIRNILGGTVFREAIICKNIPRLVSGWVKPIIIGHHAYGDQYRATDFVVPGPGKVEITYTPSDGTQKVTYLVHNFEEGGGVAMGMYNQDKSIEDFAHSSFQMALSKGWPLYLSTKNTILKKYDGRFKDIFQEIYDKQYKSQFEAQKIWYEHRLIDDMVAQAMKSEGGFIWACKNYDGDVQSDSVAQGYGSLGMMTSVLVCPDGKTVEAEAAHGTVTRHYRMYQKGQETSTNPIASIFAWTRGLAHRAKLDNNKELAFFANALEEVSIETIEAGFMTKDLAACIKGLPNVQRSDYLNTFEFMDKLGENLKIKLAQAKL
# GASC1 inh – inhibitors of GASC-1 (KDM4C) histone demethylase, primary screen, biochemical, single concentration HTS. inhibition, % at 12.5 µM. GST-KDM4C 2-372, H3K9me3 peptide, LANCE TR-FRET. Lysine-specific demethylase 4C (Homo sapiens), Q9H3R0. 0.15% of 96,000 active;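 active = mean replicate inhibition above about 25%, with at least 55% of replicates also reaching it, limit read from the data, passing the limit was not always enough; inconclusive = only one of those two conditions met; inactive = neither condition met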
#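 Material: GST-tagged GASC-1 (JMJD2C) catalytic fragment, aa 2-372. Input: enzyme final amount 10 nM. Medium: HEPES buffer, pH 7.5, plus ascorbate. Reagent: H3K9me3 peptide substrate, Fe(II), 2-oxoglutarate. Doses: single dose. Times: reaction 30 min RT, detection step 1 h RT. Measured by: LANCE TR-FRET. Evaluation: Fall in 671/618 emission ratio as inhibition.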
# T cruzi growth-1 – T. cruzi intracellular proliferation inhibitors, primary screen, cell-based, beta-gal Tulahuen parasites, NIH3T3 host, luminescence; T. cruzi beta-gal in NIH3T3, GalScreen luminescence, 90 h; inhibition, % at 8.34 µM; 5.9% of 77,000 active; AID 624255, 2012;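 active = mean inhibition above about 93%, with at least 55% of replicates each passing it, limit read from the data, passing the limit was not always enough; inconclusive = only one of those two conditions holds; inactive = neither condition holds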
# Pf Dd2 growth – P. falciparum Dd2 growth inhibitors, primary screen, SYBR Green fluorescence, single dose replicates; 72 h; active compounds read low; activity change, % at 10 µM; 2.3% of 94,000 active; AID 1159554, 2015; in the data active = activity change below about -80%; inconclusive = no clear call, values can overlap the other calls
# T cruzi growth-2 – T. cruzi intracellular proliferation inhibitors, confirmation, cell-based, NIH3T3 host, beta-gal parasite, luminescence, cherry-pick; shares compounds with T cruzi growth-1; T. cruzi beta-gal in NIH3T3, GalScreen luminescence, 90 h; inhibition, % at 8.35 µM; 72% of 5,600 active; AID 651739, 2012;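 active = mean replicate inhibition above about 95% and at least 55% of replicates individually reaching it, limit read from the data; inconclusive = only one of the two criteria is met; inactive = neither criterion is met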
# T cruzi growth-3 – inhibitors of intracellular T. cruzi replication, confirmation, NIH3T3 host cells, beta-gal parasites, cherry-pick, set 2; shares compounds with T cruzi growth-1; T. cruzi beta-gal in NIH3T3, GalScreen luminescence, 90 h; inhibition, % at 2.09 µM; 21% of 5,600 active;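 active = mean inhibition above about 95%, with at least 55% of replicates also reaching it, limit read from the data; inconclusive = meets just one of the two conditions; inactive = meets neither condition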;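 note: plate controls were neutral control median for no effect and positive control median for full effect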
# NIH3T3 tox – cytotoxicity in mouse NIH/3T3 fibroblasts, confirmation, cytotoxicity control for T. cruzi proliferation inhibitor project, cell-based, cherry-pick, single point; NIH/3T3 viability, CellTiter-Glo ATP luminescence, 90 h; cytotoxicity (signal decrease), % at 8.35 µM; shares compounds with T cruzi growth-1; 14% of 5,600 active;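 active = mean signal decrease across replicates above about 35% based on untreated-well scatter, with enough replicates individually passing, limit read from the data; inconclusive = no rule stated though some were filed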;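 note: 0% = median of neutral control wells and 100% = median of positive control wells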
# 3T3 cytotox 2 – NIH/3T3 fibroblast cytotoxicity, confirmation, cytotoxicity control, cell-based, cherry-pick, single point, set 2; shares compounds with T cruzi growth-1; NIH/3T3 viability, CellTiter-Glo ATP luminescence, 90 h; inhibition, % at 24.9 µM; 56% of 5,600 active;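 active = mean loss of cell viability signal at or above a set limit, and enough replicates individually reaching it; inconclusive = meets only the mean limit or only the replicate share; inactive = meets neither condition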;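 note: 0% = median of neutral control wells and 100% = median of positive control wells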
# Active calls of the source: *; ? = inconclusive; · = not tested or not shown.
SMILES,IDH1 mut inh,GASC1 inh,T cruzi growth-1,Pf Dd2 growth,T cruzi growth-2,T cruzi growth-3,NIH3T3 tox,3T3 cytotox 2
O=C(c1cccc(F)c1)N1CCCCN2[C@@H](CO)[C@@H](c3ccc(-c4ccc(F)cc4)cc3)[C@@H]2C1,·,·,67.3,-21.1,·,·,·,·
Cc1ccc(S(=O)(=O)Nc2ccc3c(c2)C(=O)N([C@H](C)CO)C[C@H](C)[C@@H](CN(C)S(=O)(=O)c2ccc(F)cc2)OCCCC[C@H](C)O3)cc1,·,4.3,·,-72.9,·,·,·,·
O=C(Nc1ccccc1F)N1CCCCN2[C@@H](CO)[C@@H](c3ccc(C#Cc4ccccc4)cc3)[C@@H]2C1,·,-1.7,-41.1,-88.5*,·,·,·,·
O=C(CSc1ncccn1)Nc1cc(Cl)cc(Cl)c1,0.1,·,·,·,·,·,·,·
O=C(c1cccc(F)c1)N1CCCCN2[C@@H](CO)[C@H](c3ccc(-c4ccc(F)cc4)cc3)[C@@H]2C1,·,·,105.2*,-3.6,103.0*,35.1,32.8,106.4*
C[C@@H]1CN([C@H](C)CO)S(=O)(=O)c2ccc(C3=CCCC3)cc2O[C@@H]1CN(C)Cc1ccccc1,-1.2,4.6,109.4*,20.1,100.4*,54.7,16.1,107.0*
Cc1cc(C)cc(N(CC(=O)Nc2ccc(C(N)=O)cc2)S(C)(=O)=O)c1,-0.4,·,·,·,·,·,·,·
C[C@@H]1CCCCO[C@@H](CN(C)CC2CC2)[C@H](C)CN([C@H](C)CO)C(=O)c2cc(NC(=O)Nc3ccc(C(F)(F)F)cc3)ccc2O1,3.9,-0.1,53.2,-69.2,·,·,·,·
CN1[C@H](C(=O)NC2CCCCC2)[C@@H](CO)[C@@H]2Cn3c(ccc(-c4cccc(F)c4)c3=O)[C@@H]21,·,4.0,?,-5.9,0.7,33.7,8.1,16.3
C[C@@H]1CN([C@H](C)CO)C(=O)c2cc(N(C)C)ccc2O[C@H]1CN(C)Cc1ccc(C(=O)Nc2ccccc2N)cc1,·,2.2,94.6,-34.2,·,·,·,·
C[C@H]1CN([C@@H](C)CO)S(=O)(=O)c2ccc(C3=CCCCC3)cc2O[C@@H]1CN(C)C(=O)Cc1ccncc1,13.7,2.8,107.0*,-79.9,105.4*,68.4,8.0,11.1
O=C(c1cccc(F)c1)N1CCCCN2[C@H](CO)[C@H](c3ccc(-c4ccc(F)cc4)cc3)[C@H]2C1,·,·,111.0*,-37.8,101.7*,84.8,16.1,104.1*
COC(=O)CSc1nnc(-c2sc3ccccc3c2Cl)n1-c1ccc(OC)cc1,-0.4,·,·,·,·,·,·,·
Cc1cc(C)c(C(=O)Nc2ccc(S(=O)(=O)Nc3cc(C)nc(C)n3)cc2)c(C)c1,0.4,·,·,·,·,·,·,·
CN(C)C(=O)c1ccc(-c2ccc3c(c2)[C@@H]2[C@@H](CCN2C(=O)c2ccc4c(c2)OCO4)[C@@H](CO)N3)cc1,·,-0.1,99.6*,-9.2,108.9*,60.6,2.1,1.2
C[C@@H]1CN([C@H](C)CO)C(=O)c2cc(NC(=O)Cc3ccccc3)ccc2O[C@@H](C)CCCCO[C@H]1CN(C)S(=O)(=O)c1ccc(Cl)cc1,·,0.5,95.8*,-81.9*,107.2*,77.3,17.2,13.6
Cc1cccc(-c2ccc([C@H]3[C@H]4CN(C(=O)c5cccnc5)CCCCN4[C@H]3CO)cc2)c1,·,1.6,109.3*,-4.1,?,27.3,11.8,26.5*
